Converted amounts (≈) assume the structure as drawn.
Assays:
Solubility in water = assay type: physicochemical
Procedure, shortened: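 Water solubility measured at 20°C, reported in mg/L.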

Marssonina blotch = assay: Field trials, apple Marssonina blotch; assay type: in vivo; conditions: PARADE 15FL; field trials Aomori Prefecture 2010 and 2013
[1] = test system: SDH derived from Sclerotinia minor; assay: SDH inhibition, DCIP method; assay type: biochemical; conditions: read-out: SDH IC50
[2] = target: SDH derived from Botrytis cinerea (Botrytis cinerea, UniProt A0A384J5E4+D2IH01+D2IH03); assay: SDH inhibition, DCIP method; assay type: biochemical
[3] = target: SDH derived from Blumeria graminis (Blumeria graminis, UniProt N1J5Q8+N1JC31+N1JIS1); assay: SDH inhibition, DCIP method; assay type: biochemical
[4] = target: SDH derived from Venturia inaequalis (Venturia inaequalis, UniProt A0A0H4U4T0+A0A370JIY7+A0A8H3Z7E8); assay: SDH inhibition, DCIP method; assay type: biochemical; conditions: read-out: SDH IC50
[5] = test system: SDH derived from Alternaria brassicae; assay: SDH inhibition, DCIP method; assay type: biochemical; conditions: read-out: SDH IC50
[6] = target: SDH derived from Magnaporthe oryzae (Pyricularia oryzae, UniProt A0ABQ8NN34+G4N2P5+G4NB04); assay type: biochemical; conditions: read-out: SDH IC50
[7] = target: SDH derived from Puccinia recondita (Puccinia triticina, UniProt A0A0C4ES27+A0A180H0E4+A0A915VLF5); assay: SDH inhibition, DCIP method; assay type: biochemical; conditions: read-out: SDH IC50
[8] = target: SDH derived from Rhizoctonia solani (Rhizoctonia solani, UniProt A0A074S2N8+A0A0B7FBK7+A0A0B7FK09); assay: SDH inhibition, DCIP method; assay type: biochemical; conditions: read-out: SDH IC50
[9] = test system: SDH derived from Pythium aphanidermatum; assay: SDH inhibition, DCIP method; assay type: biochemical
[10] = target: SDH derived from Brassica oleracea (Cabbage) (Brassica oleracea, UniProt A0A0D3B707+A0A0D3E0G9+A0A0D3EGP9); assay: SDH inhibition, DCIP method; assay type: biochemical; conditions: nontarget SDH
[11] = target: SDH derived from Solanum lycopersicum (Tomato) (Solanum lycopersicum, UniProt D2KQI9+Q952Q7+Q952R1); assay: SDH inhibition, DCIP method; assay type: biochemical; conditions: nontarget SDH
[12] = target: SDH derived from Cucumis sativus (Cucumber) (Cucumis sativus, UniProt A0A0A0LBZ3+G3EIY8+G3EJ03); assay: SDH inhibition, DCIP method; assay type: biochemical; conditions: nontarget SDH
[13] = target: SDH derived from Mus musculus (Mouse) (Mus musculus, UniProt Q9CQA3+Q9CXV1+Q9CZB0); assay: SDH inhibition, DCIP method; assay type: biochemical
Gray mold (Cucumber) = conditions: cited from earlier work
Brown rust (Wheat) = conditions: cited from earlier work
Powdery mildew (Barley) = conditions: cited from earlier work
Sclerotinia sclerotiorum = conditions: cited from earlier work

Sequence of SDH derived from Mus musculus (Mouse) (Q9CQA3 31-282): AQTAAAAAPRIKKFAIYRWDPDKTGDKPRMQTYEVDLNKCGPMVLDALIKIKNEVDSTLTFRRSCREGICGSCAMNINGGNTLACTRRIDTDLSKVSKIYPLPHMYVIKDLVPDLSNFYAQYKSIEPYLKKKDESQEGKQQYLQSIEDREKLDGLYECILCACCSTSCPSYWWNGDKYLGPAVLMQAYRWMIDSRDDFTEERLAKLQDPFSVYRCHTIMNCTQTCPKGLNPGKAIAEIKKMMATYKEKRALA
Sequence of SDH derived from Mus musculus (Mouse) (Q9CZB0 30-169): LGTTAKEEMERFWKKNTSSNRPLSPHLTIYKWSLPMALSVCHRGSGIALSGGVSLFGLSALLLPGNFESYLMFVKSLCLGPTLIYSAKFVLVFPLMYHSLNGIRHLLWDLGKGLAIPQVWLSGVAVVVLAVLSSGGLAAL
Sequence of SDH derived from Mus musculus (Mouse) (Q9CXV1 57-159): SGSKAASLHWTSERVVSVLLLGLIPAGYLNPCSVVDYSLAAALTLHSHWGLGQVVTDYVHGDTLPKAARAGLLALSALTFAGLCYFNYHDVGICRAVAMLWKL
Sequence of SDH derived from Mus musculus (Mouse) (Q8K2B3 43-664 partner): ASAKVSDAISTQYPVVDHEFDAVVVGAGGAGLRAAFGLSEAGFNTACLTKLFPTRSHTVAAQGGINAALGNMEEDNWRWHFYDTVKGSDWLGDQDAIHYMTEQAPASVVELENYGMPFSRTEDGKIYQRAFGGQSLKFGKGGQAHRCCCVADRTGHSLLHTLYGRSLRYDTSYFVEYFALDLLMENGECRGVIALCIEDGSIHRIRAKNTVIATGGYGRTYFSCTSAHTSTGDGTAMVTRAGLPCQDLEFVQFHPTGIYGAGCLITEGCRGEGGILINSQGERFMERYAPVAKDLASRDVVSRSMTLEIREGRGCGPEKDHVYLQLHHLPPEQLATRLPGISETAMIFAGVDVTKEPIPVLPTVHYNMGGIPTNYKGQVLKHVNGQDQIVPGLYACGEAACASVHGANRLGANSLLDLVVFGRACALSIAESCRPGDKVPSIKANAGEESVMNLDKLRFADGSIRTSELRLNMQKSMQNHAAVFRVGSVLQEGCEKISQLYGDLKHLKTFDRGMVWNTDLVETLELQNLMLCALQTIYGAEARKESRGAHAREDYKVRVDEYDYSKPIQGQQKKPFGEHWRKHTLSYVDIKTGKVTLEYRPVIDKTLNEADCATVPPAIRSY
Sequence of SDH derived from Botrytis cinerea (A0A384J5E4 30-300): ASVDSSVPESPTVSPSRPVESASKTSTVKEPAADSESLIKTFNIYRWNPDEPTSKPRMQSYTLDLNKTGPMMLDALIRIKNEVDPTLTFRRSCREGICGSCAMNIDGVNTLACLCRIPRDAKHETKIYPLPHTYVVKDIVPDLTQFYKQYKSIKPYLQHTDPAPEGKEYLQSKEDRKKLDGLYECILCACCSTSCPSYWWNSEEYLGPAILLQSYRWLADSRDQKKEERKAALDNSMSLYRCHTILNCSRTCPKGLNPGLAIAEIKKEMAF
Sequence of SDH derived from Botrytis cinerea (D2IH03 46-189): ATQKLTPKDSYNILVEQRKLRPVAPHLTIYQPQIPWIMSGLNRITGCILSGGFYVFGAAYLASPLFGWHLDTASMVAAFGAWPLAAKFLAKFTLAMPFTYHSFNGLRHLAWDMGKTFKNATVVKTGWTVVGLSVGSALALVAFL
Sequence of SDH derived from Botrytis cinerea (D2IH01 64-192): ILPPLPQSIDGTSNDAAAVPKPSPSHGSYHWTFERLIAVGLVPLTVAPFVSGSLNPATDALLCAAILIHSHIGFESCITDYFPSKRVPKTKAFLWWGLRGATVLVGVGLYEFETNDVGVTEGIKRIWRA
Sequence of SDH derived from Botrytis cinerea (A0A384K456 34-647 partner): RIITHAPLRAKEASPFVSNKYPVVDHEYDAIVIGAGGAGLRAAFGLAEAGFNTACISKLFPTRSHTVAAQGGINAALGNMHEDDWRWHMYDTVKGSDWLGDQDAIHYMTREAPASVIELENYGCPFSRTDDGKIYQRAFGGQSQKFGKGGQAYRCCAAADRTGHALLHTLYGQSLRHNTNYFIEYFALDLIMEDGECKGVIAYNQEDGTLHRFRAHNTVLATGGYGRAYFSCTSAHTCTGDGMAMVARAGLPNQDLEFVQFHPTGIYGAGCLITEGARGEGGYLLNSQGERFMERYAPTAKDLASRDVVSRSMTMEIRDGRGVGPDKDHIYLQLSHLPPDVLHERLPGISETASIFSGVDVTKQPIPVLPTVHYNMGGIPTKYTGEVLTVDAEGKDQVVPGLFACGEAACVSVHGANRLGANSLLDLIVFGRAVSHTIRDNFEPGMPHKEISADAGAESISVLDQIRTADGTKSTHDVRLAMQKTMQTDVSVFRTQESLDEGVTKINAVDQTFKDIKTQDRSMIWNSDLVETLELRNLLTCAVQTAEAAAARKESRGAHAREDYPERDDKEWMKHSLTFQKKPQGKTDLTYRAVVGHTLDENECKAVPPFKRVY
Sequence of SDH derived from Brassica oleracea (Cabbage) (A0A0D3E0G9 29-281): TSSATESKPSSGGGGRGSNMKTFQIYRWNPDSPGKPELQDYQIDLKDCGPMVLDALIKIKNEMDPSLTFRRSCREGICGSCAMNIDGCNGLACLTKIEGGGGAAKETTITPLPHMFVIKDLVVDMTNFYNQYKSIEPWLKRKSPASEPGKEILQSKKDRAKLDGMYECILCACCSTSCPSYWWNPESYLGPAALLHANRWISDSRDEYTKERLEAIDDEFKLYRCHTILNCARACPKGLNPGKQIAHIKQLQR
Sequence of SDH derived from Brassica oleracea (Cabbage) (A0A0D3EGP9 103-213): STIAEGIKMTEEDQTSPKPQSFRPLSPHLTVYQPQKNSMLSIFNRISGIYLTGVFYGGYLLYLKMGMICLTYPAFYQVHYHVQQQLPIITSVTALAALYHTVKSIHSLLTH
Sequence of SDH derived from Brassica oleracea (Cabbage) (A0A0D3B707 83-139): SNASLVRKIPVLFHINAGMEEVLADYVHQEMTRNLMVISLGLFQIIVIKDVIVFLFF
Sequence of SDH derived from Brassica oleracea (Cabbage) (A0A0D3D8D6 28-626 partner): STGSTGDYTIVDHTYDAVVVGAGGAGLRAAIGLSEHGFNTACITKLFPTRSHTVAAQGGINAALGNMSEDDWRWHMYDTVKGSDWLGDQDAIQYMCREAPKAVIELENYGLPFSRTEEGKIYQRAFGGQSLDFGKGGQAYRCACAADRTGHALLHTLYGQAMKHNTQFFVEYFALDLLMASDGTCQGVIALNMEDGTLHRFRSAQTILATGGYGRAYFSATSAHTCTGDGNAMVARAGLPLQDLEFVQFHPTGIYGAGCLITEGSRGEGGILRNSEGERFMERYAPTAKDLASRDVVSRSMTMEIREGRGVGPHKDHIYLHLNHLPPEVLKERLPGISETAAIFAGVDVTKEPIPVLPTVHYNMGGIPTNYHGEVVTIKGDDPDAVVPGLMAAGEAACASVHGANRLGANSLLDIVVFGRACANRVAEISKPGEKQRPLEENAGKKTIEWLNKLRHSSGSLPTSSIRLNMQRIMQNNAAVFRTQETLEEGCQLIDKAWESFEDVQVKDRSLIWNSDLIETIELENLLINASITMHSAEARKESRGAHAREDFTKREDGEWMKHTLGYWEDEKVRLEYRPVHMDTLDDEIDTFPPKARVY
Sequence of SDH derived from Puccinia recondita (A0A180H0E4 31-288): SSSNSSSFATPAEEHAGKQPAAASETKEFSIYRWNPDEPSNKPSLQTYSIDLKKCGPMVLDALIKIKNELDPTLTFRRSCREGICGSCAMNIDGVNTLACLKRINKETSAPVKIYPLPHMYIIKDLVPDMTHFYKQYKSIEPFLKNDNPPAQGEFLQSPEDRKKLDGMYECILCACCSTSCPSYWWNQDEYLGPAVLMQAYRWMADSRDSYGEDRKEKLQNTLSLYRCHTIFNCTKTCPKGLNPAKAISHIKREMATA
Sequence of SDH derived from Puccinia recondita (A0A915VLF5 45-189): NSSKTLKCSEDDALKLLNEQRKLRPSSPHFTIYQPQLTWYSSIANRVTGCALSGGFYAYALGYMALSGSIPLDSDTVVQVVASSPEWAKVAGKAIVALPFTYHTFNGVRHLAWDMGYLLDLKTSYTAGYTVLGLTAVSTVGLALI
Sequence of SDH derived from Puccinia recondita (A0A0C4ES27 40-183): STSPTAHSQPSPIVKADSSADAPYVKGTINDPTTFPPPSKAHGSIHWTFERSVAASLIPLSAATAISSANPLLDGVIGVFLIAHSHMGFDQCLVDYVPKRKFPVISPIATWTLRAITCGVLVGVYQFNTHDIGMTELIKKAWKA
Sequence of SDH derived from Puccinia recondita (A0ABY7CNW8 35-649 partner): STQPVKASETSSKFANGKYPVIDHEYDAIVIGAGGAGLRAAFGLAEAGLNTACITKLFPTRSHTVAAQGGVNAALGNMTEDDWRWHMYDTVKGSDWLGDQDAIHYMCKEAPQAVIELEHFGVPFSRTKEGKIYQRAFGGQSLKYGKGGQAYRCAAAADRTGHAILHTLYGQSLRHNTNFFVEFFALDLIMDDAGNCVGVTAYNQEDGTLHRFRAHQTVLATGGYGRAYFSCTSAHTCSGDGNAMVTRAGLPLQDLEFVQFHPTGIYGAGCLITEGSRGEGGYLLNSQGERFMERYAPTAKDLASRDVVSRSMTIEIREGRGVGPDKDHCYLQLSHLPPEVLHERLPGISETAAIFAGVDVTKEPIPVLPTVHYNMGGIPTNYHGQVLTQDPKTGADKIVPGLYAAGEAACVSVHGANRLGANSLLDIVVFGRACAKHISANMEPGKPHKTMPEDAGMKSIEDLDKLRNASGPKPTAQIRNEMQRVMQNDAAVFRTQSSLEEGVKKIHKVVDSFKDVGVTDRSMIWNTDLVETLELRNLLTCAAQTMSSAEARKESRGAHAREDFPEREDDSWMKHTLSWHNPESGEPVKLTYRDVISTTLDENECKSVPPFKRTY

Q: With O=C(Nc1ccccc1-c1ccc(F)c(F)c1)c1nccnc1C(F)(F)F [Compound 9, N-(3′,4′-difluorobiphenyl-2-yl)-3-(trifluoromethyl)pyrazine-2-carboxamide] as the compound, how does the solubility (Solubility in water) read?
A: 2.32 µg/mL (≈ 6.12 µM)

Q: What about the “residual activity against Marssonina blotch of apple” value (Marssonina blotch) of the same compound?
A: excellent residual activity

Q: And the IC50 [1]?
A: 0.7 nM

Q: And the IC50 [2]?
A: 4.1 nM

Q: And the IC50 [3]?
A: 5.8 nM

Q: What about the IC50 [4] of the same compound?
A: 18.9 nM

Q: And the IC50 [5]?
A: 2.1 nM

Q: What about the IC50 [6] of the same compound?
A: 2500 nM

Q: What about the IC50 [7] of the same compound?
A: 14.4 nM

Q: What about the IC50 [8] of the same compound?
A: 5.9 nM

Q: What about the SDH inhibitory activity ([9]; oomycete Pythium aphanidermatum) of the same compound?
A: no inhibitory activity

Q: And the IC50 ([9]; read-out: SDH IC50, Pythium aphanidermatum)?
A: > 8 µM

Q: And the SDH inhibitory activity [10]?
A: did not show any inhibitory activity

Q: What about the SDH inhibitory activity [11] of the same compound?
A: did not show any inhibitory activity

Q: What about the SDH inhibitory activity [12] of the same compound?
A: did not show any inhibitory activity

Q: And the IC50 [13]?
A: > 32 µM

Q: What about the SDH inhibitory activity ([13]; nontarget SDH, mice) of the same compound?
A: did not show any inhibitory activity

Q: And the “Fungicidal activity EC80, Gray mold (Cucumber)” value (Gray mold (Cucumber))?
A: 2–10 mg a.i./L

Q: What about the “Fungicidal activity EC80, Brown rust (Wheat)” value (Brown rust (Wheat)) of the same compound?
A: 0.5–2 mg a.i./L

Q: And the “Fungicidal activity EC80, Powdery mildew (Barley)” value (Powdery mildew (Barley))?
A: 0.5–2 mg a.i./L

Q: And the “inhibition activity against apothecium formation” value (Sclerotinia sclerotiorum)?
A: exhibits inhibition activity

From PMC7453301 (Journal of Pesticide Science, 2020)
